For 1 compound, Ratio and Activity results are on record in ChEMBL document CHEMBL1155241, “Investigation of N-aryl-3-alkylidenepyrrolinones as potential Niemann-Pick type C disease therapeutics” (2009).

A short description of assay [1]: Inhibition of LDL endocytosis in wild type chinese hamster 25RA cells assessed as ratio of DiI-labeled LDL level in treated to untreated control at 10 uM after 35 mins by fluorimetry. Type of assay: functional, Cricetulus griseus. The method, boiled down: (§1)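 CT60 or 25RA cells incubated with compound together with DiI-labeled LDL, either 35 min (short) or 18 h (long). Uptake quantified as DiI fluorescence intensity per cell area and normalized to the mean of solvent (DMSO)-treated samples.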

A short description of assay [2]: Inhibition of LDL endocytosis in NPC1 deficient chinese hamster CT60 cells assessed as ratio of DiI-labeled LDL level in treated to untreated control at 10 uM after 18 hrs by fluorimetry. It is filed as functional, Cricetulus griseus. The method, boiled down: as §1
Assay [3] addresses T1, Sterol O-acyltransferase 1 (Cricetulus griseus) (UniProt Q60457).
T1 sequence (whole entry): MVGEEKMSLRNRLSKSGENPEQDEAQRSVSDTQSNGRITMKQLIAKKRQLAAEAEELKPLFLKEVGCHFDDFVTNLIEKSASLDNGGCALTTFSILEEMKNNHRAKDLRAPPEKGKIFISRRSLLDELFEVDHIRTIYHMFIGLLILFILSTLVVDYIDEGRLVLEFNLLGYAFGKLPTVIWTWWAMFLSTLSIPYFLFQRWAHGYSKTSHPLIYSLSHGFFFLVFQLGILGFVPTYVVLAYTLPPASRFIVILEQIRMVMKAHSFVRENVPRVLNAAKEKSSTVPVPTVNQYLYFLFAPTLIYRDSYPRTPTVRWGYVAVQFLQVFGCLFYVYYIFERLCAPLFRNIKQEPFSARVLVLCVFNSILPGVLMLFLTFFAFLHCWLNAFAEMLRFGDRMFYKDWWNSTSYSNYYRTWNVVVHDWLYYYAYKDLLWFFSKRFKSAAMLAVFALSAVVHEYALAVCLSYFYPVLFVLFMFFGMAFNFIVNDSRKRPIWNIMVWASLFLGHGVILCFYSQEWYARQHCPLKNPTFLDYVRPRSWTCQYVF
As to the kind of experiment: Increase in ACAT-induced cholesterol esterification in NPC1 deficient chinese hamster CT60 cells assessed as ratio of [14C]oleic acid incorporation in treated to untreated control at 10 uM. It is filed as cell-based. The procedure, abridged:
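CT60 cells treated 18 h at 10 µM. ACAT esterification measured as incorporation of [14C]-oleic acid into cholesteryl-[14C]-oleate, normalized to cellular protein. Expressed relative to solvent-treated controls.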

Assay [4] can be described thus: Effect on cholesterol esters content in NPC1 deficient chinese hamster CT60 cells assessed as ratio of cholesteryl esters level in treated to untreated control at 10 uM by gas chromatography. It is filed as functional, Cricetulus griseus. The procedure, abridged:
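CT60 cells exposed to 10 µM for 18 h alongside solvent (DMSO) controls. Total cellular cholesteryl ester measured by GC and expressed per µg cell protein. Reported relative to solvent-treated cells.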

The test system of a further assay is CT60. As to the kind of experiment: Increase in cholesterol efflux in NPC1 deficient chinese hamster CT60 cells at 10 uM after 18 hrs by [3H]cholesterol incorporation assay. The following applies: Cricetulus griseus. It is filed as functional, cell-based. The procedure, abridged: (§2)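 Cells labeled 24 h with 1 µCi/ml [3H]-cholesterol, then incubated 18 h with 10 µM compound. Efflux went to serum acceptors. Efflux is supernatant radioactivity divided by supernatant plus cell-monolayer radioactivity, compared with solvent-treated control cells.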

The species entered for assay [5] is Cricetulus griseus. The experiment in a line: Increase in cholesterol efflux in wild type chinese hamster 25RA cells with SCAP gene gain of function mutation at 10 uM after 18 hrs by [3H]cholesterol incorporation assay. Type of assay: functional. The method, boiled down: as §2
Assay [6] is filed under the species Cricetulus griseus. The experiment in a line: Increase in cholesterol efflux in chinese hamster TRVb1 cells expressing human transferrin receptor at 10 uM after 18 hrs by [3H]cholesterol incorporation assay. Type of assay: functional. The procedure, abridged:
as §2

Assay [7] can be described thus: Reduction in cholesterol level in lysosomal storage organelles of NPC1 deficient chinese hamster CT43 cells at 10 uM by LSO compartment ratio assay. Type of assay: functional, Cricetulus griseus. Also on record: scale not given: the % may be the effect or the level left.
Assay [8] is described as follows: Reduction in cholesterol level in lysosomal storage organelles of NPC1 deficient chinese hamster CT60 cells at 10 uM by LSO compartment ratio assay. Type of assay: functional, Cricetulus griseus. Also on record: scale not given: the % may be the effect or the level left.
Assay [9] is described as follows: Inhibition of LDL endocytosis in NPC1 deficient chinese hamster CT60 cells assessed as ratio of DiI-labeled LDL level in treated to untreated control at 10 uM after 35 mins by fluorimetry. It is filed as functional, Cricetulus griseus. The procedure, abridged:
as §1

Assay [10] in a line: Inhibition of LDL endocytosis in NPC1 deficient chinese hamster cells assessed as ratio of DiI-labeled LDL level in treated to untreated control at 10 uM after 18 hrs by fluorimetry.

Calls of active or inactive are those of the source. No cut-off for these calls is given here.

In the case of `O=C(O)c1ccc(N2C(=O)/C(=C\c3ccc(-c4ccc(Br)cc4)o3)C=C2c2ccccc2)cc1`, the Ratio in assay [1] is 1.16; in assay [2], 0.59; in assay [3] it was 1.49; in assay [4] it was 1.05; in assay [9], 0.93; in [10] it was 0.67. For the same compound, the outcome in the assay with CT60, in the assay filed under Cricetulus griseus [5] and in the assay listed under Cricetulus griseus [6] was Active. The values for the Activity in [7] and in [8] were 80% and 30%, respectively.
